Experimental data: ChEMBL document CHEMBL1240350, “In vitro activity of CEM-101 against Streptococcus pneumoniae and Streptococcus pyogenes with defined macrolide resistance mechanisms” (Antimicrob Agents Chemother, 2010)
≈ marks a conversion by molar mass, not a printed value.

Columns and labels:
Streptococcus pneumoniae [1] = assay: Antibacterial activity against macrolide-susceptible Streptococcus pneumoniae 7127 harboring S20N mutation in L4 ribosomal protein and A105V mutation in L22 ribosomal protein after 15 passages and 10 compound-free subculturing by retest method; format: functional
Streptococcus pneumoniae [2] = assay: Antibacterial activity against macrolide-susceptible Streptococcus pneumoniae 1077 after 29 passages and 10 compound-free subculturing by retest method; format: functional
Streptococcus pyogenes [3] = assay: Antibacterial activity against macrolide-susceptible Streptococcus pyogenes 2132 after 28 passages and 10 compound-free subculturing by retest method
Streptococcus pneumoniae [4] = assay: Antibacterial activity against Streptococcus pneumoniae harboring erm(B) gene after overnight incubation by agar dilution method; format: functional
In short: (§1)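 Clinical isolates collected 1998–2008, with macrolide-resistance genes confirmed by PCR. MICs by agar dilution on Mueller-Hinton agar with 5% sheep blood. Inoculum 10^4 CFU/spot, incubated overnight at 35°C in ambient air. S. pneumoniae ATCC 49619 was the quality-control strain in every run.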

Streptococcus pneumoniae [5] = assay: Antibacterial activity against macrolide-resistant Streptococcus pneumoniae harboring mutation in L4 ribosomal protein after overnight incubation by agar dilution method; format: functional
In short: (§2)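 Agar dilution MICs on Mueller-Hinton agar with 5% sheep blood. Inoculum 10^4 CFU/spot, incubated overnight at 35°C in ambient air. Clinical S. pneumoniae or group A streptococcal isolates; resistance genotypes (erm(B), erm(A), mef(A)/mef(E)) were assigned by PCR. S. pneumoniae ATCC 49619 served as QC strain in each run. Range, MIC50 and MIC90 reported per phenotype group.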

Streptococcus pneumoniae [6] = assay: Antibacterial activity against macrolide-resistant Streptococcus pneumoniae 1635 harboring erm(A) gene after 49 passages and 10 compound-free subculturing by retest method; format: functional
In short: (§3)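 Multistep selection by daily serial passage in subinhibitory drug concentrations. Medium was cation-adjusted Mueller-Hinton broth plus 5% lysed horse blood. Each day the next inoculum came from the tube 1–2 dilutions below the MIC whose turbidity matched the growth control, for up to 50 days. Clone MICs by CLSI macrodilution; identity to the parent confirmed by SmaI PFGE.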

Streptococcus pneumoniae [7] = assay: Antibacterial activity against macrolide-susceptible Streptococcus pneumoniae 1077 after 49 passages and 10 compound-free subculturing by retest method; format: functional
Streptococcus pneumoniae [8] = assay: Antibacterial activity against macrolide-resistant Streptococcus pneumoniae 2686 harboring mutation in L4 ribosomal protein after 22 passages and 10 compound-free subculturing by retest method; format: functional
Streptococcus pyogenes [9] = assay: Antibacterial activity against macrolide-resistant Streptococcus pyogenes 237 harboring mutation in L4 ribosomal protein after 43 passages and 10 compound-free subculturing by retest method
Streptococcus pyogenes [10] = assay: Antibacterial activity against macrolide-resistant Streptococcus pyogenes 237 harboring mutation in L4 ribosomal protein after 20 passages and 10 compound-free subculturing by retest method
Streptococcus pyogenes [11] = assay: Antibacterial activity against macrolide-resistant Streptococcus pyogenes 2094 harboring erm(A) gene after 5 passages and 10 compound-free subculturing by retest method
Streptococcus pneumoniae [12] = assay: Antibacterial activity against Streptococcus pneumoniae harboring mutation in 23S rRNA after overnight incubation by agar dilution method; format: functional; in short: as §1
Streptococcus pyogenes [13] = assay: Antibacterial activity against macrolide-resistant Streptococcus pyogenes 2368 harboring erm(B) gene after overnight incubation by agar dilution method
Streptococcus pyogenes [14] = assay: Antibacterial activity against macrolide-resistant Streptococcus pyogenes 2011 harboring mef(A) gene after 50 passages following overnight incubation by agar dilution method
Streptococcus pneumoniae [15] = assay: Antibacterial activity against macrolide-resistant Streptococcus pneumoniae 1076 harboring erm(B) and mef(A) gene after 14 passages and 10 compound-free subculturing by retest method; format: functional; in short: as §3
Streptococcus pneumoniae [16] = assay: Antibacterial activity against macrolide-resistant Streptococcus pneumoniae 2686 harboring mutation in L4 ribosomal protein after 25 passages and 10 compound-free subculturing by retest method; format: functional
Streptococcus pneumoniae [17] = assay: Antibacterial activity against penicillin-susceptible Streptococcus pneumoniae after overnight incubation by agar dilution method; format: functional
In short: (§4)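 Agar dilution on Mueller-Hinton agar supplemented with 5% sheep blood. Inoculum 10^4 CFU/spot, incubated overnight at 35°C in ambient air. Test strains were clinical pneumococcal isolates. S. pneumoniae ATCC 49619 was included as the quality control strain in each run. MIC range, MIC50 and MIC90 were reported for each susceptibility category.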

Streptococcus pneumoniae [18] = assay: Antibacterial activity against macrolide-resistant Streptococcus pneumoniae 1635 harboring erm(A) gene after overnight incubation by agar dilution method; format: functional
Streptococcus pyogenes [19] = assay: Antibacterial activity against macrolide-susceptible Streptococcus pyogenes 2132 after 50 passages following overnight incubation by agar dilution method
Streptococcus pyogenes [20] = assay: Antibacterial activity against macrolide-susceptible Streptococcus pyogenes 2132 after overnight incubation by agar dilution method
Streptococcus pneumoniae [21] = assay: Antibacterial activity against macrolide-resistant Streptococcus pneumoniae 1076 harboring erm(B) and mef(A) gene after overnight incubation by agar dilution method; format: functional
Streptococcus pyogenes [22] = assay: Antibacterial activity against macrolide-resistant Streptococcus pyogenes 2094 harboring erm(A) gene after overnight incubation by agar dilution method
Streptococcus pneumoniae [23] = assay: Antibacterial activity against macrolide-susceptible Streptococcus pneumoniae 7127 harboring S20N mutation in L4 ribosomal protein and A105V mutation in L22 ribosomal protein after 38 passages and 10 compound-free subculturing by retest method; format: functional
Streptococcus pneumoniae [24] = assay: Antibacterial activity against macrolide-susceptible Streptococcus pneumoniae 7127 harboring S20N mutation in L4 ribosomal protein and A105V mutation in L22 ribosomal protein after 16 passages and 10 compound-free subculturing by retest method; format: functional
Streptococcus pneumoniae [25] = assay: Antibacterial activity against macrolide-resistant Streptococcus pneumoniae 3665 harboring mef(A) gene after overnight incubation by agar dilution method; format: functional
Streptococcus pneumoniae [26] = assay: Antibacterial activity against macrolide-susceptible Streptococcus pneumoniae 1077 after 15 passages and 10 compound-free subculturing by retest method; format: functional
Streptococcus pneumoniae [27] = assay: Antibacterial activity against macrolide-resistant Streptococcus pneumoniae 24 harboring erm(B) gene after overnight incubation by agar dilution method; format: functional
Streptococcus pneumoniae [28] = assay: Antibacterial activity against macrolide-susceptible Streptococcus pneumoniae 1077 after overnight incubation by agar dilution method; format: functional
Streptococcus pneumoniae [29] = assay: Antibacterial activity against quinolone-susceptible Streptococcus pneumoniae after overnight incubation by agar dilution method; format: functional; in short: as §4
Streptococcus pneumoniae [30] = assay: Antibacterial activity against Streptococcus pneumoniae harboring erm(B) and mef(A) gene after overnight incubation by agar dilution method; format: functional; in short: as §1
Streptococcus pyogenes [31] = assay: Antibacterial activity against Streptococcus pyogenes harboring erm(A) gene after overnight incubation by agar dilution method; format: functional; in short: as §1
Streptococcus pneumoniae [32] = assay: Antibacterial activity against macrolide-resistant Streptococcus pneumoniae 3665 harboring mef(A) gene after 26 passages and 10 compound-free subculturing by retest method; format: functional
Streptococcus pyogenes [33] = assay: Antibacterial activity against macrolide-resistant Streptococcus pyogenes harboring mef(A) gene after overnight incubation by agar dilution method; format: functional; in short: as §2
Streptococcus pneumoniae [34] = assay: Antibacterial activity against macrolide-resistant Streptococcus pneumoniae 1076 harboring erm(B) and mef(A) gene after 18 passages and 10 compound-free subculturing by retest method; format: functional; in short: as §3

## CC[C@H]1OC(=O)[C@H](C)C(=O)[C@H](C)[C@@H](O[C@@H]2O[C@H](C)C[C@H](N(C)C)[C@H]2O)[C@](C)(OC)C[C@@H](C)C(=O)[C@H](C)[C@H]2N(CCCCn3cnc(-c4cccnc4)c3)C(=O)O[C@]12C [TELITHROMYCIN]
Streptococcus pneumoniae [1]
  MIC: 0.008 µg/mL (≈ 0.00985 µM)
Streptococcus pneumoniae [2]
  MIC: 0.125 µg/mL (≈ 0.154 µM)
Streptococcus pyogenes [3]
  MIC: 0.03 µg/mL (≈ 0.0369 µM)
Streptococcus pneumoniae [4]
  MIC50: 0.06 µg/mL (≈ 0.0739 µM)
  MIC90: 1 µg/mL (≈ 1.23 µM)
Streptococcus pneumoniae [5]
  MIC50: 0.125 µg/mL (≈ 0.154 µM)
  MIC90: 0.25 µg/mL (≈ 0.308 µM)
Streptococcus pneumoniae [6]
  MIC: 0.016 µg/mL (≈ 0.0197 µM)
Streptococcus pneumoniae [7]
  MIC: 0.06 µg/mL (≈ 0.0739 µM)
Streptococcus pneumoniae [8]
  MIC: 0.25 µg/mL (≈ 0.308 µM)
Streptococcus pyogenes [9]
  MIC: 0.06 µg/mL (≈ 0.0739 µM)
Streptococcus pyogenes [10]
  MIC: 1 µg/mL (≈ 1.23 µM)
Streptococcus pyogenes [11]
  MIC: 0.03 µg/mL (≈ 0.0369 µM)
Streptococcus pneumoniae [12]
  MIC: 0.03 µg/mL (≈ 0.0369 µM)
Streptococcus pyogenes [13]
  MIC: 8 µg/mL (≈ 9.85 µM)
Streptococcus pyogenes [14]
  MIC: 1 µg/mL (≈ 1.23 µM)
Streptococcus pneumoniae [15]
  MIC: > 64 µg/mL
Streptococcus pneumoniae [16]
  MIC: 0.5 µg/mL (≈ 0.616 µM)
Streptococcus pneumoniae [17]
  MIC50: 0.06 µg/mL (≈ 0.0739 µM)
  MIC90: 0.25 µg/mL (≈ 0.308 µM)
Streptococcus pneumoniae [18]
  MIC: 0.004 µg/mL (≈ 0.00493 µM)
Streptococcus pyogenes [19]
  MIC: 0.03 µg/mL (≈ 0.0369 µM)
Streptococcus pyogenes [20]
  MIC: 0.008 µg/mL (≈ 0.00985 µM)
Streptococcus pneumoniae [21]
  MIC: 0.5 µg/mL (≈ 0.616 µM)
Streptococcus pyogenes [22]
  MIC: 0.03 µg/mL (≈ 0.0369 µM)
Streptococcus pneumoniae [23]
  MIC: 0.03 µg/mL (≈ 0.0369 µM)
Streptococcus pneumoniae [24]
  MIC: 0.06 µg/mL (≈ 0.0739 µM)
Streptococcus pneumoniae [25]
  MIC: 0.125 µg/mL (≈ 0.154 µM)
Streptococcus pneumoniae [26]
  MIC: 0.25 µg/mL (≈ 0.308 µM)
Streptococcus pneumoniae [27]
  MIC: 0.25 µg/mL (≈ 0.308 µM)
Streptococcus pneumoniae [28]
  MIC: 0.004 µg/mL (≈ 0.00493 µM)
Streptococcus pneumoniae [29]
  MIC50: 0.125 µg/mL (≈ 0.154 µM)
  MIC90: 0.5 µg/mL (≈ 0.616 µM)
Streptococcus pneumoniae [30]
  MIC50: 0.5 µg/mL (≈ 0.616 µM)
  MIC90: 1 µg/mL (≈ 1.23 µM)
Streptococcus pyogenes [31]
  MIC50: 0.06 µg/mL (≈ 0.0739 µM)
  MIC90: 0.125 µg/mL (≈ 0.154 µM)
Streptococcus pneumoniae [32]
  MIC: 0.06 µg/mL (≈ 0.0739 µM)
Streptococcus pyogenes [33]
  MIC50: 0.5 µg/mL (≈ 0.616 µM)
  MIC90: 1 µg/mL (≈ 1.23 µM)
Streptococcus pneumoniae [34]
  MIC: 32 µg/mL (≈ 39.4 µM)
